# This is one part of a sample in which hits are shown more often than they occur.
# UPR XBP1 act – activators of adaptive arm of unfolded protein response (XBP1). hit rate 0.33% among 330,000. activation, % at 20 µM. CHO-XBP1 luciferase reporter, IRE1-XBP1 UPR activation, luminescence; percent of tunicamycin response, DMSO as zero;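 active means versus positive control, 20 µM dose yields 30% or more activation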;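 further: 100% = tunicamycin at 10 µg/mL and 0% = DMSO only wells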
#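 incubation = overnight seeding at 37 °C, 6 h compound treatment at 37 °C | assay system = CHO-XBP1 cells stably carrying IRE1-XBP1-driven luciferase reporter | input = 1000 cells per well | detection = luciferase luminescence | dosing = single point, 20 µM final compound, 1% DMSO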
# VLA-4 inh – inhibition in a human VLA-4 binding assay | VLA-4 expressing cells, ligand binding flow cytometry | inhibition, % (about 7 µM as worked out from the volumes in the protocol) | hit rate 0.2% among 330,000; in the data active means inhibition above about 50%
# Target sequence (P13612 whole entry, looked up): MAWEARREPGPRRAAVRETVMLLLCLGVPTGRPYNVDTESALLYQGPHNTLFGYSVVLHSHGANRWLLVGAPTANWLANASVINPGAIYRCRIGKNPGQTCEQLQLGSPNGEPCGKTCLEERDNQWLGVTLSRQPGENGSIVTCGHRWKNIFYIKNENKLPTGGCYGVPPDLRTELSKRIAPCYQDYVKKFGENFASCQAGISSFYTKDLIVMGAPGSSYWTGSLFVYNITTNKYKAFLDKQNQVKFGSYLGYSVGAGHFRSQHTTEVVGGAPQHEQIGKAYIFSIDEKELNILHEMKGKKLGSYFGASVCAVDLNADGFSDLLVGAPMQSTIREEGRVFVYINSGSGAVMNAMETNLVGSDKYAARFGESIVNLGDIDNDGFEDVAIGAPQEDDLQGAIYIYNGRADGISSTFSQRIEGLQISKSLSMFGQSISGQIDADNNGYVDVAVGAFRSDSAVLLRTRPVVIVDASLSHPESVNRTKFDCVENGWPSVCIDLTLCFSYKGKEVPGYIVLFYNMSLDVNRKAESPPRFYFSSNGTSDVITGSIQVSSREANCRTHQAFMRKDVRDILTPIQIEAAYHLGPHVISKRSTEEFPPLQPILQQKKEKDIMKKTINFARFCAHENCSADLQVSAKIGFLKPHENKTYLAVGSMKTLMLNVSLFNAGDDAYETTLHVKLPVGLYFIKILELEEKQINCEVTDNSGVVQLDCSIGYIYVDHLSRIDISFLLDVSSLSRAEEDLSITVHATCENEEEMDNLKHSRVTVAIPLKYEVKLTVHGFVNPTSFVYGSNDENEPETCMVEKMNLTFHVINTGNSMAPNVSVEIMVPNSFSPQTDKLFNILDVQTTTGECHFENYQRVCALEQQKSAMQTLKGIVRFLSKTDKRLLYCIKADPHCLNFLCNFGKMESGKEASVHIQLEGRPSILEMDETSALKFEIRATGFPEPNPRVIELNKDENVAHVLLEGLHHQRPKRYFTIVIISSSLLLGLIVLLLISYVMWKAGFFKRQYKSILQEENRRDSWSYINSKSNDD
# Beta2AR agonist – human beta-2 adrenergic receptor agonism by FAP; response, % (concentration not given with the values); P07550; hit rate 0.43% among 340,000; Am2.2-beta2AR cells, FAP receptor internalization, flow cytometry;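 active means response above a set limit, near 3 SD of response in nonfluorescent compounds, cut at about 42% in these data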
# CHOP inh – CHOP inhibition in unfolded protein response | CHO-K1 CHOP-promoter luciferase, tunicamycin-induced, 15-18 h | inhibition, % at 10 µM | hit rate 3.8% among 220,000 | AID 2732;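 active means compounds that reduced the stress-induced luciferase reporter signal by more than about 70% of percent inhibition, limit read from the data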;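 further: 0% = tunicamycin plus vehicle and 100% = wells without tunicamycin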
# CHOP UPR activ – activators of apoptotic arm of unfolded protein response (CHOP); CHO-CHOP luciferase reporter, UPR activation, luminescence; percent of tunicamycin response over DMSO baseline; activation, % at 10 µM; hit rate 0.34% among 330,000; AID 449763;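 active means at 10 µM dose, activation of 40% or more, normalized to positive control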;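 further: 100% = tunicamycin at 10 µg/mL and 0% = DMSO alone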
#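 Dosing – one dose, 10 µM in 0.5% DMSO · System – CHO-CHOP cells, stable luciferase reporter of PERK-eIF2a-CHOP signalling · Input – 500 cells/well · Control set – tunicamycin 10 µg/mL final as positive, DMSO-only wells as negative · Timing – 6 h compound treatment, 37 °C · Measure – % activation vs tunicamycin · Technique – luminescence read with Steady-Glo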
# UPR XBP1 confirm – confirmation of adaptive unfolded protein response (XBP1) activators; shares compounds with UPR XBP1 act; CHO-XBP1 IRE1-XBP1 luciferase reporter, luminescence; activation, % at 20 µM; hit rate 63% among 1,000; AID 485299;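 active means reporter signal at least 30% of the positive control's activation in two or more of four replicate wells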;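 further: plate controls were DMSO negative control for no effect and tunicamycin 10 µg/mL positive control for full effect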
# * marks the source's active call; other numbers are inactive results; nt = not tested or not shown.
SMILES,UPR XBP1 act,VLA-4 inh,Beta2AR agonist,CHOP inh,CHOP UPR activ,UPR XBP1 confirm
O=C(Nc1nc2ccc(Cl)cc2s1)c1ccc(N2CCCCC2)c([N+](=O)[O-])c1,33.2*,-1.6,13.8,-8.5,30.3,82.8*
CC(C)c1[nH]nc2c1C(C1C=CCCC1)C(C#N)=C(N)O2 (stereo not drawn),-3.6,17.9,0.3,22.3,0.5,nt
Cc1ccc(C(C(=O)NCc2ccco2)N(C(=O)CNC(=O)c2cccs2)c2c(C)cc(C)cc2C)cc1 (stereo not drawn),35.6*,1.5,-11.2,73.7*,24.8,32.1*
CCCCCCCCCCOC(=O)Cn1c(COc2ccccc2)[n+](C)c2ccccc21,71.9*,-10.6,7.8,nt,9.7,25.9
CCC(C)(C)C1CCC2(CC1)NC(=O)N(CC(=O)N1CCN(S(=O)(=O)c3cc(C)ccc3C)CC1)C2=O (stereo not drawn),81.0*,7.7,-0.8,nt,4.1,107.0*
CCCn1nnc(NC(=S)NC(=O)c2ccccc2OC)n1,-1.0,-8.4,-8.9,nt,1.9,nt
CCc1ccc(C(=O)N2CCN(c3ccc(NC(=O)c4cccnc4)cc3)CC2)cc1,-6.2,28.9,-4.8,nt,1.1,nt
COc1cccc(C(=O)COc2ccc(NC(=O)c3ccccc3)cc2)c1,-1.6,nt,3.6,nt,0.9,nt
COc1ccc(CCNC(=O)CN2c3cccc4cccc(c34)S2(=O)=O)cc1OC,-1.9,-3.7,-4.1,nt,0.4,nt
O=c1c2ccccc2nc(COc2ccccc2)n1/N=C/c1ccc(O)c(O)c1,31.5*,-9.7,7.1,-7.5,3.1,23.6
Cc1ccc(-c2cc(C(=O)N3CCN(c4ccccc4O)CC3)c3ccccc3n2)o1,38.2*,-8.0,10.3,nt,3.8,0.7
Nc1nc(Nc2ccc(Cl)cc2)nc2ccccc12,32.8*,-2.2,-4.9,64.0,24.5,25.1
COc1ccc(COC(=O)CNC(=O)C2CCCCC2)cc1F,-2.1,0.0,0.0,nt,-0.2,nt
O=C(COC(=O)CSc1ccc([N+](=O)[O-])cc1)NCCC1=CCCCC1,0.8,0.0,3.2,nt,0.6,nt
Cc1ccc2c(n1)sc1c(-c3ccc(Br)cc3)c(C#N)c(N)nc12,60.6*,9.5,9.2,81.7*,0.0,43.4*
CCOC(=O)n1c(=O)n(Cc2ccccc2)c2ccccc21,-3.3,2.8,-4.2,47.6,1.6,nt
O=C(Cc1ccccc1)c1c[nH]c(C(=O)C(Cl)(Cl)Cl)c1,38.8*,16.1,31.8,nt,7.0,49.5*
O=C(Oc1ccccc1/C=C\C(=O)c1cc2ccccc2o1)c1cccc(F)c1,39.2*,3.4,24.5,-9.6,25.5,59.8*
OC(CNCC1CCCO1)Cn1c2ccc(Cl)cc2c2cc(Cl)ccc21 (stereo not drawn),64.3*,24.8,32.6,94.3*,11.0,58.6*
CCOc1cc2c3c(c1)C(C)=CC(C)(C)N3C(=O)C2=O,40.5*,21.8,17.5,-17.1,0.3,32.2*
Cc1ccc(-c2nnc(COc3cccc(-n4cnnn4)c3)o2)cc1,-0.2,-3.8,-12.5,15.4,1.4,nt
Cn1c(=O)c2c(nc(N3CCCCC3)n2C)n(C)c1=O,51.9*,-4.7,-0.8,-25.5,-3.3,0.0
COc1cc([C@@H]2c3cc4c(cc3[C@@H](O)[C@H]3COC(=O)[C@H]23)OCO4)cc(OC)c1O[Si](C)(C)C(C)(C)C,58.1*,-12.2,2.7,86.6*,1.5,48.3*
CCCNC(=O)c1ccccc1NC(=O)c1ccc2c(c1)NC(=O)C(C)S2 (stereo not drawn),-1.3,-2.7,-1.6,nt,1.3,nt
CCCCn1c(N)c(N(C)C(=O)C2CC(=O)N(Cc3ccco3)C2)c(=O)[nH]c1=O (stereo not drawn),-2.7,-3.6,-3.5,nt,1.6,nt
SMILES,UPR XBP1 act,VLA-4 inh,Beta2AR agonist,CHOP inh,CHOP UPR activ,UPR XBP1 confirm
COc1ccc(-c2nn(-c3ccccc3)cc2C(=O)N/N=C/c2ccc([N+](=O)[O-])o2)cc1,37.7*,-3.5,3.4,90.0*,35.7,12.6
O=C(Nc1ccc(Oc2ccc(NC(=O)Nc3ccccc3Cl)cc2)cc1)Nc1ccccc1Cl,43.9*,-1.1,-0.5,94.5*,15.1,53.8*
C/C(=N\NC(=O)c1c[nH]c2ccccc12)c1ccccn1,-1.0,2.0,-4.4,59.2,-2.1,nt
Cc1cc(/C=N\NC(=O)COc2cccc3cccnc23)c(C)n1-c1ccc(Br)cc1,4.3,5.6,-7.7,52.2,-0.5,nt
Cc1cc2nc(CCN3CCOCC3)n(S(=O)(=O)c3ccc(C(C)(C)C)cc3)c2cc1C,31.6*,-7.6,-13.1,35.6,14.8,0.3
Cc1sc(NC(=O)c2ccco2)c(C(c2cccnc2)N2CCN(c3ccc(F)cc3)CC2)c1C (stereo not drawn),32.6*,2.0,4.9,nt,16.7,18.3
COC(=O)c1ccccc1NC(=O)c1ccc(-c2cccc(Cl)c2)o1,52.1*,-4.0,-1.3,67.4,13.6,14.7
CCOc1ccc(NC(=O)CN(C)C(=O)c2cccnc2Sc2ccccc2Cl)cc1OCC,3.8,-5.4,2.2,nt,1.4,nt
CSc1ccccc1NC(=O)c1cc(-c2cccnc2)nc2ccc(Br)cc12,31.5*,-1.4,0.8,104.1*,1.1,65.7*
S=C(Nc1cccc(Cl)c1)NC1CCCCC1,36.9*,14.5,-4.3,43.6,0.0,-1.3
CCc1ccc(C(=O)COC(=O)C(CCSC)NC(=O)C23CC4CC(CC(C4)C2)C3)cc1 (stereo not drawn),4.9,1.1,4.8,19.5,-1.3,nt
COc1cccc(/C=N/NC(=O)CSc2cccc3cccnc23)c1,31.8*,13.7,6.4,3.6,27.2,21.6
CCc1cc2cc3c(cc2nc1SCC(=O)Nc1nccs1)OCO3,57.3*,-0.9,-1.3,44.4,8.2,14.1
CN(Cc1ccc(Br)s1)C(=O)CNC(=O)c1ccc2c(c1)OCO2,-0.6,5.4,4.3,nt,-0.2,nt
COc1ccc(S(=O)(=O)N2CCN(S(=O)(=O)c3ccc4c(c3)OCCO4)CC2)cc1,37.6*,-2.6,-1.1,-31.7,-1.8,14.4
Cc1cc(C)n2nc(Sc3ncccc3[N+](=O)[O-])nc2n1,-4.8,19.5,-8.0,-13.1,0.1,nt
COc1cccc(SCc2noc(C(=O)NCCC(C)C)c2C(=O)NCCC(C)C)c1,-3.3,0.7,3.4,nt,1.1,nt
Cc1ccc(C(C(=O)NCc2ccco2)N(C(=O)CNC(=O)c2cccs2)c2ccc(C)cc2)cc1 (stereo not drawn),-3.3,3.6,-15.3,24.4,-1.6,nt
COc1ccc(C(=O)O/N=C/c2c(C(F)(F)F)nn(C)c2SCc2ccccc2Cl)cc1,61.6*,-5.0,4.0,8.1,15.0,83.3*
O=C(c1ccc2c(c1)[nH]c(=S)n1c3ccccc3nc21)N1CCN(c2cccc(Cl)c2)CC1,33.3*,-3.6,6.3,50.6,0.8,54.5*

# Source: PubChem
